Series [1] is described as follows: Half life in rat liver microsomes at 1 uM in presence of NADPH generating system measured for 10 to 90 mins by LC-MS/MS analysis. The format is ADME, Microsome. A digest of the protocol: (§1)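 Rat liver microsomes; stability expressed as t1/2 (min) and intrinsic clearance (μL/min/mg).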
(Liver microsomes are vesicles of endoplasmic reticulum, rich in cytochrome P450 enzymes.)

Series [2] deals with T1, 5-hydroxytryptamine receptor 7 (Homo sapiens, UniProt P34969). Briefly: Displacement of [3H]-LSD from 5HT7 receptor (unknown origin) expressed in CHO cell membranes at 10 uM incubated for 120 mins by scintillation counting method relative to control. A digest of the protocol: (§2)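 Single-concentration screen at 10 μM, reported as percent inhibition; 5-HT1A by [3H]-8-OH-DPAT displacement from HEK-293 membrane homogenates, 5-HT7 by [3H]-LSD displacement from CHO membrane homogenates, SERT by [3H]-5-HT uptake into rat brain synaptosomes.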
T1 sequence (P34969 whole entry): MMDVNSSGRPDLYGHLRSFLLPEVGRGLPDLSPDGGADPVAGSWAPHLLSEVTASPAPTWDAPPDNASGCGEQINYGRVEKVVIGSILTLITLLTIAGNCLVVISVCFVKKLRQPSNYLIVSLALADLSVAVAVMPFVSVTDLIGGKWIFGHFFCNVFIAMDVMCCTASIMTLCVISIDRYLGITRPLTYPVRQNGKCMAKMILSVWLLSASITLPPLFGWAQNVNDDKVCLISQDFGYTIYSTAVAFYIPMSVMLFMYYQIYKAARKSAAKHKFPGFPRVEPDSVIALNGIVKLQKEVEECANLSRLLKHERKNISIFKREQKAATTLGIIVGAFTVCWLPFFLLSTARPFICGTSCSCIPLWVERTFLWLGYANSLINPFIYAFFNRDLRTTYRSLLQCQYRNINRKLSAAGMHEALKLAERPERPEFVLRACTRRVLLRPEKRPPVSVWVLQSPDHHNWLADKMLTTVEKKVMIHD
In general terms: Loss of bound radioactivity is the signal in a displacement assay; it reports binding, not function.

Series [3] can be described thus: Clearance in rat liver microsomes at 1 uM in presence of NADPH generating system measured for 10 to 90 mins by LC-MS/MS analysis. In kind it is ADME, Microsome. A digest of the protocol: as §1
Series [4] deals with Sodium-dependent serotonin transporter (Rattus norvegicus, UniProt P31652). Briefly: Inhibition of rat synaptosomes 5HT transporter assessed as reduction in [3H]serotonin reuptake incubated for 15 mins by scintillation counting method. In kind it is subcellular.
Sequence of Sodium-dependent serotonin transporter (P31652 whole entry): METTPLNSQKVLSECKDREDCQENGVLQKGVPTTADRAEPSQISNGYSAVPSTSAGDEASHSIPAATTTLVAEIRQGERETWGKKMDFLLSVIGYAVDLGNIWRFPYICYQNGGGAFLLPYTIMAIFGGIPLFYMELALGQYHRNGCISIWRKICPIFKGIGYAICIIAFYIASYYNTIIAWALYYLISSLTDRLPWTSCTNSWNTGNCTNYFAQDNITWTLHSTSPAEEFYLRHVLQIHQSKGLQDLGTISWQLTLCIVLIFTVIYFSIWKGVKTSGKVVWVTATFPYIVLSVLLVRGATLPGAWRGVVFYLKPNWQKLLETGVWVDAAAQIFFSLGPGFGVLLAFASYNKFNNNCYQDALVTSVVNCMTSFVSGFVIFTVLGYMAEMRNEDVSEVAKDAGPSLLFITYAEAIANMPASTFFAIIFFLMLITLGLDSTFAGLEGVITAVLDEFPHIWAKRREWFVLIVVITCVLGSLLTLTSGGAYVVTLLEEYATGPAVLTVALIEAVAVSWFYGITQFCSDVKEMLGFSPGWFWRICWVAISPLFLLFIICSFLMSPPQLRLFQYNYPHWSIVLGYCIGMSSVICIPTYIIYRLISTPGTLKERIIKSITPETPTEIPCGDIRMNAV
Series [5] deals with T2, 5-hydroxytryptamine receptor 1A (Homo sapiens) (UniProt P08908).
T2 sequence (whole entry): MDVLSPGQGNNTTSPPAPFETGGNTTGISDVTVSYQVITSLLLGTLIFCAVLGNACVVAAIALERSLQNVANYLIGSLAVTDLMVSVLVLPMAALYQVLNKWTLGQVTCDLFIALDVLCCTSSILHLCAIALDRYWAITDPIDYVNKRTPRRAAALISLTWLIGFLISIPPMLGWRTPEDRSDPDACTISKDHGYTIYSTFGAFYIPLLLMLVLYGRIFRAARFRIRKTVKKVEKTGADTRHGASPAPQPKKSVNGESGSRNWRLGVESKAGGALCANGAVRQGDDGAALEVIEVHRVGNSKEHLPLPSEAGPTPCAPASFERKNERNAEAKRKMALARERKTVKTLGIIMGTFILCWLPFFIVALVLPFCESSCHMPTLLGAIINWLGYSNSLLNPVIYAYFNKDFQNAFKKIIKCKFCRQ
Briefly: Displacement of [3H]-8-OH-DPAT from 5HT1A receptor (unknown origin) expressed in HEK293 cells membranes at 10 uM incubated for 60 mins by scintillation counting method relative to control. In kind it is cell membranes. In short, it runs like this: as §2

Series [6] has as its target Sodium-dependent serotonin transporter (Rattus norvegicus) (UniProt P31652). Briefly: Inhibition of rat synaptosomes 5HT transporter assessed as reduction in [3H]serotonin reuptake at 10 uM incubated for 15 mins by scintillation counting method relative to control. In kind it is subcellular. A digest of the protocol:
as §2

A short description of series [7]: Half life in human liver microsomes at 1 uM in presence of NADPH generating system measured for 10 to 90 mins by LC-MS/MS analysis. The format is ADME, Microsome. A digest of the protocol: (§3)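 Human liver microsomes; metabolic stability as half-life (min) and clearance (μL/min/mg).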
Series [8] can be described thus: Clearance in human liver microsomes at 1 uM in presence of NADPH generating system measured for 10 to 90 mins by LC-MS/MS analysis. In kind it is ADME, Microsome. In short, it runs like this:
as §3

Series [9] relates to Mus musculus. Briefly: Antidepressant activity in ICR mouse assessed as decrease in immobility time at 40 mg/kg, po administrated for daily for 7 days measured 1 hr post last dose by tail suspension test relative to control. In kind it is functional. Also on record: scale not given: the % may be the effect or the level left. A digest of the protocol:
(§4)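 Male ICR mice given oral doses once daily for 7 days (10, 20, 40 mg/kg/day); immobility time recorded in tail suspension test versus control group.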

Series [10] deals with T1, 5-hydroxytryptamine receptor 7. Briefly: Displacement of [3H]-LSD from 5HT7 receptor (unknown origin) expressed in CHO cell membranes incubated for 120 mins by scintillation counting method.
Series [11] addresses T3, 5-hydroxytryptamine receptor 1A (Homo sapiens, UniProt P08908).
T3 sequence (P08908 whole entry): T2 sequence (whole entry)
Briefly: Displacement of [3H]-8-OH-DPAT from 5HT1A receptor (unknown origin) expressed in HEK293 cells membranes incubated for 60 mins by scintillation counting method. The format is cell membranes.

Series [12] addresses T1, 5-hydroxytryptamine receptor 7. The format is functional.
Series [13] has as its system Mus musculus. Briefly: Antidepressant activity in orally dosed ICR mouse assessed as decrease in immobility time measured 1 hr post last dose by tail suspension test. The format is functional, organism-based. In short, it runs like this:
as §4

The test system of series [14] is Mus musculus. Briefly: Antidepressant activity in ICR mouse assessed as decrease in immobility time at 10 mg/kg, po administrated for daily for 7 days measured 1 hr post last dose by forced swim test relative to control. Also on record: scale not given: the % may be the effect or the level left. In kind it is functional. A digest of the protocol: (§5)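 Male ICR mice dosed orally once daily for 7 days at 10, 20 or 40 mg/kg/day; immobility time scored in forced swim test against vehicle group; n = 10 per group, mean ± SEM.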

Series [15] relates to Mus musculus. Briefly: Antidepressant activity in ICR mouse assessed as decrease in immobility time at 40 mg/kg, po administrated for daily for 7 days measured 1 hr post last dose by forced swim test relative to control. In kind it is functional. Also on record: scale not given: the % may be the effect or the level left. A digest of the protocol:
as §5

For series [16], the system named is Mus musculus. Briefly: Antidepressant activity in orally dosed ICR mouse assessed as decrease in immobility time measured 1 hr post last dose by forced swim test. In kind it is functional, organism-based. In short, it runs like this: as §5
The subject of series [17] is Mus musculus. Briefly: Antidepressant activity in ICR mouse assessed as decrease in immobility time at 20 mg/kg, po administrated for daily for 7 days measured 1 hr post last dose by tail suspension test relative to control. In kind it is functional. Also on record: scale not given: the % may be the effect or the level left. A digest of the protocol: as §4
For series [18], the target named is T3, 5-hydroxytryptamine receptor 1A. Briefly: Agonist activity at human recombinant 5HT1A receptor (unknown origin) stably expressed in CHO-K1 incubated for 30 mins by [35S]GTPgammaS binding assay. In kind it is functional. (In general: GTPγS is a poorly hydrolysed GTP analogue; its binding reports G protein activation.)
Series [19] relates to Mus musculus. Briefly: Antidepressant activity in ICR mouse assessed as decrease in immobility time at 10 mg/kg, po administrated for daily for 7 days measured 1 hr post last dose by tail suspension test relative to control. In kind it is functional. Also on record: scale not given: the % may be the effect or the level left. A digest of the protocol:
as §4

For series [20], the system named is Mus musculus. Briefly: Antidepressant activity in ICR mouse assessed as decrease in immobility time at 20 mg/kg, po administrated for daily for 7 days measured 1 hr post last dose by forced swim test relative to control. The format is functional. Also on record: scale not given: the % may be the effect or the level left. In short, it runs like this: as §5

By half-life is commonly meant the time needed for the level to fall by half in the phase considered. Usually inhibition stands for the drop in the measured response relative to a control, in per cent. The term IC50 denotes the midpoint of a concentration-inhibition curve. Usually Ki stands for the equilibrium dissociation constant of an inhibitor or competing ligand from its target. One may read the EC50 as the concentration at which the effect is half-maximal.

Sequence of Sodium-dependent serotonin transporter (Rattus norvegicus) (P31652 whole entry): as the sequence (P31652 whole entry) above

Regarding `Fc1ccc2[nH]cc(CCCCN3CCN(c4nsc5ccccc45)CC3)c2c1`, the half-life at 1 µM in series [1] came out at 3.4 min. Further, the inhibition was 98.5% in series [2] and 101% in series [5]. Moreover, in [3], the CLH stood at 403 µL/min/mg. In addition, the IC50 in [4] is 7.08 nM.
As for `Fc1ccc(N2CCN(CCCc3c[nH]c4ccc(F)cc34)CC2)c(-c2cc[nH]c2)c1`, the inhibition is 99.1% in series [2], 78.9% in [6] and 97.4% in [5].
Take `N#Cc1ccc2[nH]cc(CCCCN3CCN(c4ccc5oc(C(N)=O)cc5c4)CC3)c2c1` [VILAZODONE]: the results for the half-life at 1 µM in series [1] and in [7] were 28.5 min and 53.3 min, respectively. Further, the CLH was determined as 48.6 µL/min/mg in [3] and 26 µL/min/mg in series [8]. In addition, the Activity in the series on Mus musculus [9] is given as 60%. In series [10], the inhibitory constant (Ki) turned out to be 3900 nM.
Regarding `COc1ccc2[nH]c([S+]([O-])Cc3ncc(C)c(OC)c3C)nc2c1` (stereo not given) [OMEPRAZOLE], the CLH in series [3] was determined as 163 µL/min/mg.
Take `COc1ccc2c(c1)[C@]13CCCC[C@@H]1[C@H](C2)N(C)CC3` [DEXTROMETHORPHAN]: the half-life at 1 µM in series [7] was determined as 44.7 min. Further, in series [8], the CLH came out at 31 µL/min/mg.
With `Fc1ccc(N2CCN(CCCc3c[nH]c4ccc(F)cc34)CC2)c(-c2cncnc2)c1`, the half-life at 1 µM in series [1] came to 6.6 min. The inhibition worked out at 90.9% in series [2], 102% in [6] and 98.8% in series [5]. Moreover, the CLH in series [3] amounted to 209 µL/min/mg.
Turning to `Fc1ccc2[nH]cc(CCCN3CCN(c4nsc5ccccc45)CC3)c2c1`, the half-life at 1 µM in series [1] is 3.5 min. Further, the CLH in series [3] is 397 µL/min/mg. The Ki in [11] was 1.6 nM; in series [10] it was 2.2 nM. Moreover, the IC50 in [4] was 1.1 nM.
Regarding `Fc1ccc(N2CCN(CCCc3c[nH]c4ccc(F)cc34)CC2)c(-c2cccs2)c1`, the results for the Ki in [11] and in [10] were 38 nM and 11 nM, respectively. Besides, in series [4], the IC50 was found to be 21 nM.
In the case of `Fc1ccc(C2CCN(CCCc3c[nH]c4ccc(F)cc34)CC2)c(-c2ccsc2)c1`, the half-life at 1 µM in [1] was 18.3 min. Besides, in [3], the CLH was 75.6 µL/min/mg. Further, the half-maximal inhibitory concentration (IC50) in series [4] is 14 nM.
In the case of `Fc1ccc(C2CCN(CCCc3c[nH]c4ccc(F)cc34)CC2)c(-c2ccccc2)c1`, the IC50 is 650 nM in series [12] and 14 nM in [4]. The Activity result was “Dose-dependent effect” with Mus musculus [13]; 29% with Mus musculus [14]; 43% with Mus musculus [15]; “Dose-dependent effect” with Mus musculus [16]; 35% with Mus musculus [17]; 43% with Mus musculus [9]. The Activity is given as 28% in the series with Mus musculus [19] and 47% with Mus musculus [20]. The half-life at 1 µM in series [1] was 48.6 min; in [7] it was 49.9 min. For the same compound, the CLH in series [3] turned out to be 28.5 µL/min/mg; in series [8], 27.8 µL/min/mg. Further, the EC50 in series [18] came to 1180 nM.
As for `Fc1ccc(N2CCN(CCCc3c[nH]c4ccc(F)cc34)CC2)c(-c2cccnc2)c1`, the half-life at 1 µM in series [1] was found to be 5.8 min. For the same compound, the inhibition in series [2] worked out at 100%; in [6], 104%; in series [5], 99.1%. In [3], the CLH turned out to be 240 µL/min/mg.
Turning to `Fc1ccc(N2CCN(CCCc3c[nH]c4ccc(F)cc34)CC2)c(-c2ccoc2)c1`, in series [1], the half-life at 1 µM worked out at 10.3 min. Further, the CLH in series [3] is 134 µL/min/mg. In addition, the Ki in series [11] came to 15 nM; in series [10] it was 11 nM. For the same compound, the IC50 in series [4] was 3 nM.
With `Fc1ccc2[nH]cc(CCN3CCN(c4nsc5ccccc45)CC3)c2c1`, the half-life at 1 µM in series [1] worked out at 3.1 min. Besides, the CLH in [3] came to 452 µL/min/mg. Besides, the inhibition constant (Ki) is 1.6 nM in series [11] and 0.99 nM in [10]. In addition, the IC50 in [4] is 23 nM.
With `Fc1ccc(N2CCN(CCCc3c[nH]c4ccc(F)cc34)CC2)c(-c2cn[nH]c2)c1`, the half-life at 1 µM in series [1] amounted to 7.2 min. The CLH in series [3] worked out at 192 µL/min/mg. Moreover, the Ki in series [11] turned out to be 6.3 nM; in series [10], 0.9 nM. For the same compound, the IC50 in [4] came out at 1.3 nM.
In the same order, the values of `Fc1ccc(N2CCN(CCCc3c[nH]c4ccc(F)cc34)CC2)c(-c2ccsc2)c1` are 24.5 min, 56.5 µL/min/mg, 8.4 nM, 2 nM and 4 nM.
Take `Cn1cc(-c2cc(F)ccc2N2CCN(CCCc3c[nH]c4ccc(F)cc34)CC2)cn1`: the half-life at 1 µM in series [1] worked out at 9.5 min. Further, the CLH in series [3] was 146 µL/min/mg. In addition, in [4], the 50% inhibitory concentration (IC50) was 2.7 nM.
Turning to `Fc1ccc2c(C3CCN(CCCc4c[nH]c5ccc(F)cc45)CC3)noc2c1`, the half-life at 1 µM in series [1] stood at 4.6 min. For the same compound, the inhibition in series [2] came out at 99.8%; in series [5], 101%. In addition, the CLH in series [3] was determined as 301 µL/min/mg. For the same compound, the half-maximal inhibitory concentration (IC50) in [4] came out at 0.92 nM.
Turning to `Cc1ccc(Sc2ccccc2N2CCNCC2)c(C)c1` [VORTIOXETINE], in the series with Mus musculus [15], the Activity amounted to 35%. For the same compound, the CLH in series [3] came out at 153 µL/min/mg; in series [8] it was 6.47 µL/min/mg. The half-life at 1 µM in series [7] is 214 min.

The record behind these values is ChEMBL document CHEMBL4406867, “Synthesis and antidepressant effect of novel aralkyl piperazine and piperidine derivatives targeting SSRI/5-HT1A/5-HT7” (Bioorg Med Chem Lett, 2019).
